From ChEMBL document CHEMBL1149224, “Direct superoxide anion scavenging by a highly water-dispersible carotenoid phospholipid evaluated by electron paramagnetic resonance (EPR) spectroscopy” (2004)

How the values were obtained:
Format in all cases: functional
Homo sapiens [1] = species: Homo sapiens; assay: Mean percent inhibition of aqueous superoxide anion production in isolated human neutrophil assay at 0.5 mM using water as solvent
Outline: (§1)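 The carotenoid phospholipid isomer mix was dispersed in deionized water without heat, detergent or additives. Isolated human PMNs (Percoll gradient, hypotonic erythrocyte lysis, washed in PIPES-HSA-glucose buffer, pH 7.4) were preincubated 5 min with the suspension, then PMA-stimulated. Superoxide was spin-trapped with 10 mM DEPMPO and the DEPMPO-OOH signal measured by X-band EPR. Inhibition is expressed relative to the no-compound control signal.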

Homo sapiens [2] = species: Homo sapiens; assay: Mean percent inhibition of aqueous superoxide anion production in isolated human neutrophil assay at 10 mM using water as solvent; outline: as §1
Homo sapiens [3] = species: Homo sapiens; assay: Mean percent inhibition of aqueous superoxide anion production in isolated human neutrophil assay at 0.3 mM using ethanol as solvent
Outline: (§2)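 Human PMNs from one donor's venous blood were isolated on a Percoll gradient (1.080 g/mL, 400g, 20 min, 20 C), erythrocytes removed by hypotonic lysis, and cells washed in PAG buffer (PIPES pH 7.4, 0.003% HSA, 0.1% glucose). Carotenoid phospholipid isomer mix was taken from a 41.2% EtOH stock (0.4% EtOH final). Cells were preincubated 5 min, then PMA-stimulated. The DEPMPO-OOH adduct (10 mM DEPMPO) was read by X-band EPR, and % inhibition set against the no-compound control.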

Homo sapiens [4] = species: Homo sapiens; assay: Mean percent inhibition of aqueous superoxide anion production in isolated human neutrophil assay at 1 mM using water as solvent; outline: as §1
Homo sapiens [5] = species: Homo sapiens; assay: Mean percent inhibition of aqueous superoxide anion production in isolated human neutrophil assay at 0.5 mM using ethanol as solvent; outline: as §2
Homo sapiens [6] = species: Homo sapiens; assay: Mean percent inhibition of aqueous superoxide anion production in isolated human neutrophil assay at 3 mM using ethanol as solvent; outline: as §2
Homo sapiens [7] = species: Homo sapiens; assay: Mean percent inhibition of aqueous superoxide anion production in isolated human neutrophil assay at 1 mM using ethanol as solvent; outline: as §2
Homo sapiens [8] = species: Homo sapiens; assay: Mean percent inhibition of aqueous superoxide anion production in isolated human neutrophil assay at 0.1 mM using ethanol as solvent; outline: as §2
Homo sapiens [9] = species: Homo sapiens; assay: Mean percent inhibition of aqueous superoxide anion production in isolated human neutrophil assay at 3 mM using water as solvent; outline: as §1

| Structure (SMILES) | Mean inhibition (Homo sapiens [1]) | Mean inhibition (Homo sapiens [2]) | Mean inhibition (Homo sapiens [3]) | Mean inhibition (Homo sapiens [4]) | Mean inhibition (Homo sapiens [5]) | Mean inhibition (Homo sapiens [6]) | Mean inhibition (Homo sapiens [7]) | Mean inhibition (Homo sapiens [8]) | Mean inhibition (Homo sapiens [9]) |
| --- | --- | --- | --- | --- | --- | --- | --- | --- | --- |
| CC1=C(/C=C/C(C)=C/C=C/C(C)=C/C=C/C=C(C)/C=C/C=C(\C)C(=O)OC(CO)COP(=O)([O-])OCC[N+](C)(C)C)C(C)(C)CCC1.CC1=C(/C=C/C(C)=C/C=C/C(C)=C/C=C/C=C(C)/C=C/C=C(\C)C(=O)OCC(CO)OP(=O)([O-])OCC[N+](C)(C)C)C(C)(C)CCC1.CC1=C(/C=C/C(C)=C/C=C/C(C)=C/C=C/C=C(C)/C=C/C=C(\C)C(=O)OCC(O)COP(=O)([O-])OCC[N+](C)(C)C)C(C)(C)CCC1 (stereo not given) | 18.2% | 94.3% | 31.3% | 24.6% | 61.7% | 98.7% | 79.3% | 13.3% | 51.8% |
| CC1=C(/C=C/C(C)=C/C=C/C(C)=C/C=C/C=C(C)/C=C/C=C(C)/C=C/C2=C(C)C(=O)C(OC(=O)CCC(=O)[O-])CC2(C)C)C(C)(C)CC(OC(=O)CCC(=O)[O-])C1=O.[Na+].[Na+] (stereo not given) [DISODIUM SALT DISUCCINATE DIESTER OF ASTAXANTHIN] | – | – | – | – | – | – | – | 38% | – |
